The results in this text go back to article PMC4427609 (Drug Design, Development and Therapy, 2015).

Where two headings read alike, the source gives them in different places.

Common to all, as to type: in vivo, rat
The test system of series [1] is Sprague-Dawley rats. The settings on record: third day post STZ, mean ± SEM, n=10; for ALP (alkaline phosphatase) / ALT (alanine aminotransferase) / AST (aspartate aminotransferase) / Albumin / Creatinine / GGT (gamma-glutamyl transferase) / Urea: serum. A digest of the protocol: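 Male SD rats got blank injections (no STZ), one STZ dose, or two STZ doses over 2 days. STZ was freshly dissolved in 0.1 M citrate buffer pH 4.5 and given at 80 mg/kg ip. On day 3 rats were fasted for 18 h with water ad libitum. They were then staged by glucose: Stage 0 <200, Stage 1 200–450, Stage 2 451–750 mg/dL.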

Series [2] relates to Sprague-Dawley rats. Nature of the series: Histopathology of liver, kidney and pancreas of STZ-induced diabetic rats. Particulars: hematoxylin and eosin, light microscope. In short, it runs like this: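 Diabetes was induced in male SD rats with freshly dissolved STZ (0.1 M citrate, pH 4.5), 80 mg/kg ip, two doses over 2 days; diabetic meant fasting glucose >200 mg/dL. Liver, kidney and pancreas from diabetic and nondiabetic rats were taken immediately after sacrifice and fixed in 10% phosphate-buffered formalin. Tissue was paraffin-embedded, cut at 5 μm, H&E-stained and examined by light microscopy.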

For series [3], the system named is STZ diabetic and nondiabetic rats. Description: Effect of insulin dose on STZ diabetic and nondiabetic rats. The settings on record: insulin 6 IU/kg subcutaneously, 2 hours, mean ± SEM, n=10.
Series [4] can be described thus: Serum insulin pharmacokinetics in STZ diabetic and nondiabetic rats. The settings on record: insulin 4 IU/kg subcutaneously; result in words.
Setting [5] is: Stage 1 diabetic rats (200–450 mg/dL).
Where [6] appears, read: Stage 2 diabetic rats (451–750 mg/dL).

For `CN(N=O)C(=O)N[C@H]1C(O)O[C@H](CO)[C@@H](O)[C@@H]1O` (mixture of isomers) [STZ, streptozotocin], in series [1] (setting [5]), the “Glucose (heart)” value came out at 439 ± 20.9 mg/dL, the “ALP (alkaline phosphatase)” value is reported as 247±47.5 IU/L, the “ALT (alanine aminotransferase)” value stood at 88±18.8 IU/L and the “AST (aspartate aminotransferase)” value amounted to 131.4±23.1 IU/L. In series [1] (setting [5]), the Albumin was determined as 4.5 ± 0.3 g/dL, the Creatinine stood at 1.1 ± 0.3 mg/dL, the “GGT (gamma-glutamyl transferase)” value was 3.4±0.8 IU/L and the Urea was 70.7 ± 10.2 mg/dL. Also, in series [1] (setting [6]), the “Glucose (heart)” value was 668 ± 34.5 mg/dL, the “ALP (alkaline phosphatase)” value amounted to 322.7±25.5 IU/L, the “ALT (alanine aminotransferase)” value turned out to be 80.1±8.1 IU/L and the “AST (aspartate aminotransferase)” value was 151.8±22.9 IU/L. Moreover, in series [1] (setting [6]), the Albumin came to 4.9 ± 0.2 g/dL, the Creatinine worked out at 1.6 ± 0.2 mg/dL, the “GGT (gamma-glutamyl transferase)” value is reported as 9.5±4.1 IU/L and the Urea is 148.8 ± 9.3 mg/dL. For the same molecule, in series [2], the “Histology of kidney sections” value was “tubular atrophy and increased vacuolization of renal tubular epithelial cells”; the “Histology of liver sections” value is recorded as “clear diffused hepatic steatosis”.

“insulin: Recombinant human (rh) insulin powder from Biocon, dissolved in Tris buffer (pH 7), injected subcutaneously”: the results for the “minimum percentage of glucose level” value in series [3] (STZ diabetic rats) and in series [3] (nondiabetic rats) were 13.4%±1% and 40.7%±4%, respectively. Also, in series [4], the “AUC of diabetic rats compared to nondiabetic rats” value is on record as “doubled”.
